Source: PubChem BioAssay AID504353 (Broad Institute, 2011)
The source made the active and inactive calls.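 Rule for the calls: active = fitted curve climbs past 10% caspase activation, relative to the positive control, at or below the top valid tested dose; inactive = the rest, including activity in the opposite direction.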

Key:
[1] = test system: wild-type MEF caspase-3/7 activation, CaspaseGlo luminescence, 3 h; experiment: apoptosis induction in unprimed parental MEFs – cell-based, wild-type MEF, luminescence, dry powder, set 4, counter-screen for A1 inhibitor project, dose response (AID 504353)
In short: (§1)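 Test system: Wild-type MEFs, not A1-dependent | Amount: 2500 cells per well | Medium: RPMI-1640, 10% FBS | Incubation: 3 h compound exposure, 37 °C | Measure: Caspase activation level from luminescent signal | Dosing: Pin-transferred compound | Measured by: CaspaseGlo luminescence after 1 h reagent incubation, room temperature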

[2] = as above; conditions: wild-type MEF caspase-3/7 activation, CaspaseGlo luminescence, 3 h; at 35 µM (top of the series)
In short: as §1

Structure (SMILES) | AC10 [1] [µM] | caspase activation [2]
COCCn1c(=O)c([N+](=O)[O-])c(Sc2ccc(C)cc2)c2ccccc21 | 22 | –
Cn1c(=O)c([N+](=O)[O-])c(-n2cnc3ccccc32)c2ccccc21 | 26.1 | –
Cc1ccc(Sc2c(Sc3ccc(C)cc3)c3ccccc3n(C)c2=O)cc1 | – | -0.533% (inactive)
O=c1c([N+](=O)[O-])c(Cl)c2ccccc2n1Cc1ccccc1 | 3.93 | –
O=c1[nH]c2ccccc2c(Cl)c1[N+](=O)[O-] | – | -2.56% (inactive)
Cn1c(=O)c([N+](=O)[O-])c(Cl)c2ccccc21 | 2.9 | –
Cc1ccc(Sc2c([N+](=O)[O-])c(=O)n(Cc3ccccc3)c3ccccc23)cc1 | 21.7 | –
CCn1c(=O)c([N+](=O)[O-])c(Sc2ccc(C)cc2)c2ccccc21 | – | 0.55% (inactive)
C/C(=N\Nc1nc(N2CCCCC2)nc(N2CCCCC2)n1)c1ccc(F)cc1 | – | 0.729% (inactive)
COc1ccc(CCNc2nc(N3CCOCC3)nc(N3CCOCC3)n2)cc1OC | – | 0.427% (inactive)
O=C(COc1ccc(Cl)cc1Cl)NNc1nc(N2CCOCC2)nc(N2CCOCC2)n1 | – | 2.07% (inactive)
COCCn1c(=O)c(Sc2ccc(C)cc2)c(Sc2ccc(C)cc2)c2ccccc21 | – | 0.618% (inactive)
